# Measurements from ChEMBL document CHEMBL1143996, “Toward the development of chemoprevention agents (III): synthesis and anti-inflammatory activities of a new class of 5-glycylamino-2-substituted-phenyl-1,3-dioxacycloalkanes” (Bioorg Med Chem, 2008).
# Key:
# [1] = test system: Mus musculus; assay: Antiinflammatory activity in Kunming mouse assessed as inhibition of xylene-induced ear edema at 30 mg/kg, po; assay type: functional
# Summary of the method: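 Male Kunming mice, 12 per group (tables give n = 11), dosed orally by gavage as a suspension in 0.5% carboxymethyl cellulose; CMC alone as vehicle control. After 30 min, 0.03 mL xylene applied to both surfaces of the right ear, with the left ear as control.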
# [2] = test system: Mus musculus; assay: Toxicity assessed as tail bleeding in Kunming mouse at 200 mg/kg, po after 5 mins; assay type: organism-based; parameters: dose 200 mg/kg, route oral; conditions: in vivo
# Summary of the method: (§1)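 Male mice (18–22 g) given a single oral dose, normal saline vehicle, n = 10. At set times after dosing, mouse restrained in a tube holder with tail protruding and a 2-mm tail cut made. Blood wiped away every 30 s until bleeding stopped; bleeding time recorded in s and compared with pre-dose values.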
# [3] = test system: Mus musculus; assay: Toxicity assessed as tail bleeding in Kunming mouse at 200 mg/kg, po after 15 mins; assay type: organism-based; parameters: dose 200 mg/kg, route oral; conditions: in vivo, 0.25 h; summary of the method: as §1
# [4] = test system: Mus musculus; assay: Toxicity assessed as tail bleeding in Kunming mouse at 200 mg/kg, po after 30 mins; assay type: organism-based; parameters: dose 200 mg/kg, route oral; conditions: in vivo, 0.5 h; summary of the method: as §1
# [5] = test system: Mus musculus; assay: Toxicity assessed as tail bleeding in Kunming mouse at 200 mg/kg, po after 60 mins; assay type: organism-based; parameters: dose 200 mg/kg, route oral; conditions: in vivo, 1 h; summary of the method: as §1
# [6] = test system: Mus musculus; assay: Antiinflammatory activity in Kunming mouse assessed as inhibition of xylene-induced ear edema at 20 mg/kg, po; assay type: functional
Structure (SMILES),inhibition in vivo at 30 mg/kg [1],Time [2],Time [3],Time [4],Time [5],inhibition in vivo at 20 mg/kg [6]
CC(=O)Oc1ccccc1C(=O)O [ASPIRIN],40.7%,,,,,
NCC(=O)N[C@H]1CCO[C@H](c2cccc([N+](=O)[O-])c2)OC1,,2.02 min,2 min,2 min,2.02 min,
Cc1ccc([C@H]2OC[C@@H](NC(=O)CN)[C@@H](C)O2)cc1,,2 min,2.04 min,2.02 min,2 min,
NCC(=O)N[C@H]1CCO[C@H](c2ccc(Cl)cc2)OC1,,2.02 min,1.99 min,2 min,1.99 min,
NCC(=O)N[C@H]1CCO[C@H](c2ccc([N+](=O)[O-])cc2)OC1,,2.01 min,2.01 min,2 min,1.99 min,
Cc1ccc([C@H]2OC[C@@H](NC(=O)CN)CO2)cc1,,2 min,2 min,1.99 min,2 min,
C[C@H]1O[C@@H](c2ccc(Cl)cc2)OC[C@H]1N,,,,,,66.7%
NCC(=O)N[C@H]1CCO[C@@H](c2ccc([N+](=O)[O-])cc2)OC1,,2 min,2.05 min,2 min,1.99 min,
NCC(=O)N[C@H]1CCO[C@@H](c2cccc([N+](=O)[O-])c2)OC1,,1.99 min,1.99 min,2.05 min,1.99 min,
NCC(=O)N[C@H]1CO[C@@H](c2ccccc2)OC1,,2 min,2 min,2.02 min,2.01 min,
C[C@H]1O[C@@H](c2ccc([N+](=O)[O-])cc2)OC[C@H]1NC(=O)CN,,2 min,2.02 min,1.98 min,2.01 min,
C[C@H]1O[C@@H](c2ccc(Cl)cc2)OC[C@H]1NC(=O)CN,,2.04 min,2.01 min,2 min,2.01 min,
NCC(=O)N[C@H]1CO[C@@H](c2ccc([N+](=O)[O-])cc2)OC1,,2.02 min,2.01 min,2.04 min,2.02 min,
C[C@H]1O[C@@H](c2cccc([N+](=O)[O-])c2)OC[C@H]1NC(=O)CN,,2.01 min,2.01 min,1.98 min,2 min,
NCC(=O)N[C@H]1CCO[C@@H](c2ccc(Cl)cc2)OC1,,1.99 min,2.01 min,2.01 min,2 min,
C[C@H]1O[C@@H](c2ccc([N+](=O)[O-])cc2)OC[C@H]1N,,,,,,78.5%
NCC(=O)N[C@H]1CO[C@@H](c2cccc([N+](=O)[O-])c2)OC1,,2 min,2 min,2.04 min,2.02 min,
NCC(=O)N[C@H]1CO[C@@H](c2ccc(Cl)cc2)OC1,,2.01 min,2.01 min,2 min,2 min,
C[C@H]1O[C@@H](c2ccccc2)OC[C@H]1NC(=O)CN,,2.02 min,2 min,2.01 min,2.03 min,
